Results as given in ChEMBL document CHEMBL2169747, “Synthesis and biological properties of highly sequence-specific-alkylating N-methylpyrrole-N-methylimidazole polyamide conjugates” (J Med Chem, 2012).

Legend:
Format in all cases: functional
[1] = test system: A549; test: Upregulation of BBC3 gene expression in human A549 cells at 26 nM after 12 hrs by microarray analysis relative to control
How it was run: (§1)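 A549 cells (RPMI-1640, 10% heat-inactivated FBS, penicillin/streptomycin, 37 °C, 5% CO2) seeded at 4 × 10^5 per 60 mm dish. Exposed 12 h to conjugate at 21, 26, 34 or 100 nM in medium with 0.1% DMSO, against 0.1% DMSO control. Whole-genome (~25 000 genes) expression profiled by microarray.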

[2] = test system: A549; test: Downregulation of HS2ST1 gene expression in human A549 cells at 26 nM after 12 hrs by microarray analysis relative to control
How it was run: (§2)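 A549 cells, 4 × 10^5 per 60 mm dish, were exposed to conjugate for 12 h in medium with 0.1% DMSO; vehicle control was 0.1% DMSO. Whole human genome (~25 000 genes) expression was profiled by microarray and expression compared with the control.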

[3] = test system: A549; test: Downregulation of MYCBP2 gene expression in human A549 cells at 26 nM after 12 hrs by microarray analysis relative to control; how it was run: as §2
[4] = test system: A549; test: Downregulation of HIST1H2AC gene expression in human A549 cells at 26 nM after 12 hrs by microarray analysis relative to control; how it was run: as §2
[5] = test system: A549; test: Upregulation of U124 gene expression in human A549 cells at 34 nM after 12 hrs by microarray analysis relative to control
How it was run: (§3)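 4 ×10^5 A549 cells seeded per 60 mm dish and treated 12 h with conjugate (21, 26, 34 or 100 nM) in medium; control medium contained 0.1% DMSO, with conjugates added as 0.1% DMSO solutions. Whole human genome (~25 000 genes) expression profiled by microarray against the DMSO control. A549 culture: RPMI-1640 with 10% heat-inactivated FBS, penicillin/streptomycin, 37 °C, 5% CO2.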

[6] = test system: A549; test: Upregulation of GLS2 gene expression in human A549 cells at 34 nM after 12 hrs by microarray analysis relative to control; how it was run: as §3
[7] = test system: A549; test: Downregulation of RABGAP1L gene expression in human A549 cells at 34 nM after 12 hrs by microarray analysis relative to control; how it was run: as §1
[8] = test system: A549; test: Downregulation of LAMA2 gene expression in human A549 cells at 34 nM after 12 hrs by microarray analysis relative to control; how it was run: as §2
[9] = test system: A549; test: Downregulation of HIST1H2AC gene expression in human A549 cells at 34 nM after 12 hrs by microarray analysis relative to control; how it was run: as §2
[10] = test system: A549; test: Downregulation of GPX6 gene expression in human A549 cells at 34 nM after 12 hrs by microarray analysis relative to control; how it was run: as §2
[11] = test system: A549; test: Downregulation of NP_001027.2 gene expression in human A549 cells at 34 nM after 12 hrs by microarray analysis relative to control; how it was run: as §2

Structure (SMILES)	fold change (FC) [1]	fold change (FC) [2]	fold change (FC) [3]	fold change (FC) [4]	fold change (FC) [5]	fold change (FC) [6]	fold change (FC) [7]	fold change (FC) [8]	fold change (FC) [9]	fold change (FC) [10]	fold change (FC) [11]
CC(=O)Nc1cn(C)c(C(=O)Nc2cc(C(=O)Nc3cc(C(=O)NCCC(=O)Nc4cc(C(=O)NCCCC(=O)Nc5cc(C(=O)NCCC(=O)Nc6cn(C)c(C(=O)Nc7ccc8[nH]c(C(=O)N9CC(CCl)c%10c9cc(O)c9ccccc%109)cc8c7)n6)n(C)c5)n(C)c4)n(C)c3)n(C)c2)n1 (racemic)	9.4	0.329	0.338	0.362							
CC(=O)Nc1cn(C)c(C(=O)Nc2cn(C)c(C(=O)Nc3cc(C(=O)NCCC(=O)Nc4cc(C(=O)NCCCC(=O)Nc5cn(C)c(C(=O)NCCC(=O)Nc6cn(C)c(C(=O)Nc7ccc8[nH]c(C(=O)N9CC(CCl)c%10c9cc(O)c9ccccc%109)cc8c7)n6)n5)n(C)c4)n(C)c3)n2)n1 (racemic)					5.6	6.7	0.276	0.3	0.329	0.322	0.313
